# Results reported in publication PMC3529830 (Chemistry & biology, 2012).
# Tests used:
# [1] = test system: P. falciparum; settings: 1 μM; ref Czesny et al., 2009; cited from earlier work
# [2] = test system: NIH3T3 cells; settings: 1 μM; ref Czesny et al., 2009; cited from earlier work
# [3] = test system: A549 cells; settings: 1 μM; ref Czesny et al., 2009; cited from earlier work
# [4] = rat P. berghei model; ref Gantt et al., 1998; cited from earlier work
# [5] = test system: P. falciparum; assay: P. falciparum replication assay; type: cell-based; settings: Plasmodium falciparum, read-out: EC50, parasite replication
# [6] = test system: P. falciparum gametocytes; assay: P. falciparum gametocyte viability assay; type: cell-based, Plasmodium falciparum; settings: 24 hr treatment
# [7] = Host toxicity in P. berghei infected mice during treatment; settings: daily I.V. doses, scruffy coat, significant weight loss
# [8] = target: putative β5 subunit of P. falciparum proteasome (Plasmodium falciparum, UniProt Q8IJT1); assay: Proteasome activity in intact inhibitor-treated trophozoites by MV151 labeling; type: cell-based
# Outline: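 P. falciparum culture at ~15% parasitemia; intact trophozoites exposed 1 hr to a range of inhibitor concentrations, then pelleted and washed 3× in fresh medium. Hypotonic lysis (50 mM Tris pH 7.4, 5 mM MgCl2, 1 mM DTT) on ice 1 hr. ≥2 μg lysate labeled with 2 μM MV151, 37°C 1 hr. Run on 12% SDS-PAGE, TAMRA fluorescence scan. Band intensity expressed as % of DMSO; curve fit to IC50; 3 independent experiments.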
# [9] = test system: non-confluent human foreskin fibroblast (HFF) cells; assay: HFF cell toxicity assay; type: cell-based; settings: read-out: EC50, host cell killing
# [10] = 5 consecutive days of treatment; ref Demo et al., 2007; cited from earlier work
# [11] = test system: P. falciparum proteasome; assay: Recovery of P. falciparum proteasome activity after inhibitor washout; type: cell-based, Plasmodium falciparum
# [12] = test system: P. berghei; assay: P. berghei mouse model of malaria, parasitemia; type: in vivo, Plasmodium berghei in Balb/c mice; settings: tolerated dose, I.V. daily for 3 consecutive days
smiles,measurement,setting,value
CC[C@H](C)[C@H](NC(=O)[C@H]([C@@H](C)CC)N(C)C(C)=O)C(=O)N[C@H](C(=O)N[C@@H](CC(C)C)C(=O)[C@@]1(C)CO1)[C@@H](C)O [epoxomicin],effect on P. falciparum replication,[1],completely blocking
same,decrease in viability,[2],20%
same,decrease in viability,[3],20%
"CC(=O)N[C@@H](CSC(=O)[C@]1([C@@H](O)C(C)C)NC(=O)[C@H](C)[C@@H]1O)C(=O)O [lactacystin, Lactacystin]",host toxicity,[4],significant host toxicity
"CC(C)C[C@H](NC(=O)[C@H](CCc1ccccc1)NC(=O)CN1CCOCC1)C(=O)N[C@@H](Cc1ccccc1)C(=O)N[C@@H](CC(C)C)C(=O)[C@@]1(C)CO1 [carfilzomib, Carfilzomib]",EC50,[5],28.8 nM
same,activity against gametocytes,[6],effective towards gametocytes
same,dose at which mice started to develop signs of compound toxicity,[7],1 mg/kg
same,IC50,[8],25 nM
same,EC50,[9],492 nM
same,maximum tolerable dose,[10],2 mg/kg
same,inhibitor exposure necessary to prevent recovery of proteasome activity,"[11]; 100 nM dose, activity determined 10 hr after washout",at least 6 hr
same,recovery of proteasome activity after washout,"[11]; 1 μM, 1 hr treatment, 47 hrs after compound washout",substantial recovery of proteasome activity
same,time to recovery of proteasome activity after inhibitor removal,"[11]; 1 hr treatment of trophozoites, washout, depending on the dose",≤ 24 h
same,effect on parasite burden,[12],only a very minor effect on parasite burden at day 3
